Screens: PubChem, several laboratories
Apaf1 inhib: blocks human Apaf-1 apoptosome activity; O14727; reconstituted apoptosome caspase-3 activity, DEVD-Rh110 fluorescence; inhibition, % at 20 µM; 330,000 compounds, 0.71% hits; AID 489030; active means inhibition of at least 40% at 20 µM;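 further: plate controls were DMSO wells for no effect and DEVD-CHO caspase inhibitor wells for full effect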
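Material: reconstituted apoptosome with Apaf-1, cytochrome c, caspase-9, procaspase-3, dATP; medium: pH 7.5 Hepes buffer with CHAPS, BSA, DTT; also added: cytochrome c and DEVD-Rh110 substrate; timing: 30 min plus 50 min, RT; signal: Rh110 fluorescence intensity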
UCH37 DUB inh: human UCH37 deubiquitinating enzyme inhibition; Q9Y5K5; purified proteasome/UCH37, Ub-AMC cleavage fluorescence; inhibition, % (concentration not given with the values); 330,000 compounds, 0.33% hits; AID 588478;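 active means mean inhibition over replicate wells above about 20%, limit read from the data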;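 further: 0% = compound-free wells with enzyme and 100% = wells lacking proteasome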
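system = Proteasome-associated human UCH37 deubiquitinase | amount = 0.15 nM proteasome as dispensed | medium = pH 7.4 Tris-HCl (50 mM) with ovalbumin, ATP-MgCl2, DTT | incubation = 30 min preincubation with enzyme, 25 min cleavage at room temperature | detection = AMC fluorescence 355/460 nm | read-out basis = percent inhibition | controls = no-proteasome and no-compound wells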
UBC13 polyUb: human UBC13 polyubiquitination inhibition | P61088 | UBC13 polyubiquitin chain formation, TR-FRET | inhibition, % at 20 µM | 330,000 compounds, 0.47% hits | AID 485273; in the data active means inhibition above about 45%, passing the limit was not always enough
MEKK2mut PB1 HTS: signal of MEK5 binding to mutant human MEKK2 PB1 domain. bead flow cytometry, Alexa488-MEK5 binding to MEKK2 mutant. percent response, % at 10 µM. 290,000 compounds, 0.35% hits; in the data active means percent response above about 24%, passing the limit was not always enough
MEKK3 PB1 HTS: modulators (inhibitors or enhancers) of MEK5 binding to human MEKK3 PB1 domain; Q99759; bead-based flow cytometry, Alexa488-MEK5 binding to MEKK3; actives lie on both sides; 0 = blocked by unlabeled MEK5, 100 = vehicle; binding response (% of control), % at 10 µM; 290,000 compounds, 1.4% hits;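 active means binding response more than 3 SD above or below the average of its plate-row segment, actives on both sides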;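 further: Alexa488 bead fluorescence after subtracting the streptavidin-only scavenger bead signal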
MEKK2wt PB1 HTS: raises or lowers MEK5 binding to wildtype human MEKK2 PB1 domain | binding response (% of control), % at 10 µM | 290,000 compounds, 1.1% hits | bead flow cytometry, Alexa488-MEK5 binding to MEKK2 WT; actives lie on both sides; in the data active means binding response below about 67% or above about 130%
MEKK2wt confirm: raises or lowers MEK5 binding to wildtype human MEKK2, retest | shares compounds with MEKK3 PB1 HTS | bead flow cytometry, Alexa488-MEK5 binding to MEKK2 WT; actives lie on both sides | binding response (% of control), % at 10 µM | 5,900 compounds, 2.4% hits; in the data active means binding response below about 16% or above about 210%; inactive means in between
MEKK2mut-MEK5: signal of MEK5 binding to mutant human MEKK2, retest | shares compounds with MEKK3 PB1 HTS | bead flow cytometry, Alexa488-MEK5 binding to MEKK2 mutant | percent response, % at 10 µM | 5,900 compounds, 2% hits | AID 1893; in the data active means percent response mostly above about 71%, no sharp cut-off; inactive means mostly below about 38%;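 further: higher means compound restores mutant binding toward wildtype level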
MEKK3 confirm: confirmation of inhibitors of MEK5 binding to human MEKK3 | shares compounds with MEKK3 PB1 HTS | 5,900 compounds, 1.8% hits | binding response (% of control), % at 10 µM | bead flow cytometry, Alexa488-MEK5 binding to MEKK3; stronger effect = lower value;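 active means binding response below 72% of control, or above a set upper limit, though filed actives all read lower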;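 further: 100% = DMSO only wells and 0% = binding blocked by excess unlabeled MEK5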
Active calls of the source: *; . = no result shown; ! = not active in a repeat; [ ] = another dose, or the depositor's remark. This is a sample that favours compounds with a hit; in the whole collection about 3% have one here.

SMILES	Apaf1 inhib	UCH37 DUB inh	UBC13 polyUb	MEKK2mut PB1 HTS	MEKK3 PB1 HTS	MEKK2wt PB1 HTS	MEKK2wt confirm	MEKK2mut-MEK5	MEKK3 confirm
O=C1S/C(=C\c2ccc(O)c([N+](=O)[O-])c2)C(=O)N1c1ccccc1Cl	14	.	-79	-8	74*[inhibitor]	81	102	1	103
CCOc1cc(CNC2CCCC2)cc(Cl)c1OCc1ccccc1	14	-1	38	22	105	141*	115	19	103
COc1ccc(CCNCc2cc(C)n(-c3ccc(OC)cc3)c2C)cc1	8	.	19	61*	97	184*	148	22	99
CC1=NN(c2ccccc2)C(=O)/C1=C\c1cc(C)n(-c2ccccc2)c1C	28	3	-29	15	106	120	.	.	.
O=C(c1cc(COc2c(F)cccc2F)on1)N1CCC(c2ccccc2Cl)C1 (centres undefined)	10	4	0	-35	49*[inhibitor]	51	96	-5	100
CCCCc1ccc(S(=O)(=O)Nc2ccc(C)c(NS(C)(=O)=O)c2)cc1	-12	2	-7	29	137*	113	100	1	101
O=C(Nc1c2c(nn1-c1ccc(F)cc1)CS(=O)C2)c1ccco1 (centres undefined)	-13	6	0	0	101	99	.	.	.
Cc1ccccc1OCC(O)CN1CCN(C)CC1 (centres undefined)	1	5	12	5	105	107	.	.	.
O=[N+]([O-])c1cc(Cc2ccccc2)cc(C=Nc2ccc(N3CCOCC3)cc2)c1O	.	1	.	0	146*	97	89	-5	96
CC1CN(c2nnc(NC(=O)c3ccccc3)s2)CC(C)O1 (centres undefined)	1	-2	-1	-3	87	93	.	.	.
Cc1cc(Cl)ccc1NC(=O)CCC(=O)O	-3	1	11	1	135*	108	103	3	99
O=C(NC(Cc1ccccc1)C(=O)O)/C(=C/c1ccc(Br)cc1)NC(=O)c1ccc(Br)o1 (centres undefined)	11	4	-6	4	101	102	.	.	.
CCOC(=O)[C@H]1[C@H]2COc3ccc(OC)cc3[C@@H]2N2C(=O)CN(Cc3ccc(Cl)cc3)C(=O)[C@@]12C	12	4	20	.	.	.	.	.	.
COc1ccc(Nc2c3c(nc4c(-c5ccccc5)c(C)nn24)CCC3)cc1	12	-103	9	0	128*	116	98	0	106
CN1CCc2nc(SCc3ccc(C(C)(C)C)cc3)c(C#N)cc2C1	13	-3	27	17	110	142*	137	20	104
Cc1ccc(S(=O)(=O)c2nc(N3CCOCC3)sc2Cl)cc1	-6	2	2	7	124*	119	106	1	110
NS(=O)(=O)c1ccc(CCNCc2cc(Br)ccc2OCc2ccccc2F)cc1	17	5	-2	21	95	133	.	.	.
COc1ccccc1OCCC(=O)OCC(=O)Nc1ccc(Br)cc1	1	1	13	1	134*	108	102	2	103
Cc1ccccc1C(=O)Nc1ccc(N2CCN(C)CC2)nc1	-16	4	0	-3	95	91	.	.	.
COc1ccc(C)cc1NS(=O)(=O)c1ccc2c(c1)NC(=O)C(C)S2 (centres undefined)	35	5	-7	-5	92	92	.	.	.
COc1ccc(-c2noc(CCC(=O)Nc3ccc4c(c3)OCCO4)n2)cc1	-1	2	11	17	115	118	.	.	.
CCN1CCN(Cc2ccc(NC(=O)c3ccc(C)c(NC(=O)c4ccnnc4)c3)cc2C(F)(F)F)CC1	-2	3	0	-6	81*[inhibitor]	99	112	5	103
CS(=O)(=O)N1CCN(C(=O)NC23CC4CC(CC(C4)C2)C3)CC1	1	6	-2	-1	100	101	.	.	.
O=C(NNC(=S)Nc1cccc2ccccc12)c1cccc(Br)c1	4	6	-18	-7	80*[inhibitor]	85	90	-7	91
CC1CCN(C(=O)COC(=O)CCc2c[nH]c3ccccc23)CC1	-6	4	7	-14	50*[inhibitor]	65	106	5	106
SMILES	Apaf1 inhib	UCH37 DUB inh	UBC13 polyUb	MEKK2mut PB1 HTS	MEKK3 PB1 HTS	MEKK2wt PB1 HTS	MEKK2wt confirm	MEKK2mut-MEK5	MEKK3 confirm
COc1ccc(OC)c(C=NNC(=O)CCc2c(C)n[nH]c2C)c1	.	-495	.	.	.	.	.	.	.
O=c1[nH]c2cc3c(cc2cc1CN(CCO)S(=O)(=O)c1ccccc1)OCCO3	-4	-93	5	23	130*	111	102	5	101
Cc1ccc(NC(=O)CN2CCN(C)CC2)cc1S(=O)(=O)N1CCOCC1	24	2	18	.	.	.	.	.	.
Cc1nc(C)c(C(=O)Nc2cccc(Cl)c2)o1	-17	3	0	-6	77*[inhibitor]	84	103	4	101
O=C(Cn1nnc(-c2cccs2)n1)NNC(=O)c1ccccc1Cl	-20	2	-2	24	128*	112	101	1	100
Cc1[nH]n(-c2ccc([N+](=O)[O-])cc2)c(=O)c1C=NCCN1CCN(C(=O)c2cccc(F)c2)CC1	10	9	-4	8	127*	126	110	13	105
CN1CCCN(C(=O)CSc2ccccc2)CC1	-16	-2	6	5	103	107	.	.	.
CC1CC2=C(C(=O)O1)C(C)Nc1ccccc1N2 (centres undefined)	-2	4	-5	1	155*	105	102	-1	100
Cc1ccc(-n2ncc(C(=O)Nc3cc(Cl)ccc3Cl)c2C2CCNCC2)cc1	3	-1	8	-3	97	105	.	.	.
O=C(Nc1ccc(F)cc1)c1ccc(CSc2ccccc2)o1	21	2	-1	0	145*	107	106	2	105
O=[N+]([O-])c1cc(Cl)ccc1N1CCN(c2cccc(C(F)(F)F)c2)CC1	7	3	5	14	103	138*	110	4	103
